Results on 14 compounds are retold here after ChEMBL document CHEMBL1821613, “Synthesis and evaluation of 5-substituted 2'-deoxyuridine monophosphate analogues as inhibitors of flavin-dependent thymidylate synthase in Mycobacterium tuberculosis” (J Med Chem, 2011).

Molecules are shown by their SMILES.

Assay [1] has as its target T1, Flavin-dependent thymidylate synthase (Mycobacterium tuberculosis) (UniProt P9WG57).
T1 sequence (whole entry): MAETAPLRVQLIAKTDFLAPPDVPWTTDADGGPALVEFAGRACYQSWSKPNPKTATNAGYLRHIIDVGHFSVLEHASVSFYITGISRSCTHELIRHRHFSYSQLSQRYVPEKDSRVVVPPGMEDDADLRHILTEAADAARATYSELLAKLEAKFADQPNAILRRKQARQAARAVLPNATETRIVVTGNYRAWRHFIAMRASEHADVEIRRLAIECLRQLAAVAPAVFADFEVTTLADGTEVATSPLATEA
Kind of assay: Inhibition of Mycobacterium tuberculosis ThyX-mediated dTMP synthesis using [5-3H]dUMP as substrate at 50 uM after 10 mins by liquid scintillation counting. Summed up: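 Compounds tested at a single 50 μM dose on purified M. tuberculosis ThyX with 20 μM mTHF, 10 μM FAD, 500 μM NADPH. [5-3H]dUMP (13 Ci/mmol, stock 2 μM) added to start, 10 min at room temperature, TCA/dUMP stop, charcoal cleanup, tritiated water counted by scintillation; percent inhibition relative to control.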

Assay [2] has as its target T2, Flavin-dependent thymidylate synthase (Mycobacterium tuberculosis, UniProt P9WG57).
T2 sequence (P9WG57 whole entry): T1 sequence (whole entry)
Kind of assay: Inhibition of Mycobacterium tuberculosis ThyX-mediated dTMP synthesis using [5-3H]dUMP as substrate after 10 mins by liquid scintillation counting. Summed up:
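Purified M. tuberculosis ThyX with 20 μM mTHF, 10 μM FAD and 500 μM NADPH; reaction started with [5-3H]dUMP (13 Ci/mmol, stock 2 μM), run 10 min at room temperature, stopped with TCA/dUMP. Unreacted substrate removed with activated charcoal (15 min on ice, then centrifugation); tritiated water in supernatant counted. IC50 from dose-response curves of percent activity versus control.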

Assay [3] deals with T3, Thymidylate synthase ThyA (Mycobacterium tuberculosis, UniProt P9WFR9).
T3 sequence (P9WFR9 whole entry): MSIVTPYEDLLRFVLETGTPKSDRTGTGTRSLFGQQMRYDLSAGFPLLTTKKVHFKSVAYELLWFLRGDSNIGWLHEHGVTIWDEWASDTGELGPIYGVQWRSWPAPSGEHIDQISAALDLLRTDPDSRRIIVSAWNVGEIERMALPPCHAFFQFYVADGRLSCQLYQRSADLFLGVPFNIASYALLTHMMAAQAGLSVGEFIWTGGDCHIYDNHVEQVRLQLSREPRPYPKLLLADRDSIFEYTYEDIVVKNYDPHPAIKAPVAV
Kind of assay: Inhibition of Mycobacterium tuberculosis His-tagged ThyA-mediated dTMP synthesis expressed in BL21 (DE3) Escherichia coli RbCl cells after 30 mins by photometric assay.

As usually defined, the inhibition is how much of the control response was suppressed. A word on the IC50: it is the point on the concentration scale where inhibition reaches its midpoint. Higher therefore signals a need for much substance. `CCCCCC(=O)NCC#Cc1cn([C@H]2C[C@H](O)[C@@H](COP(=O)(O)O)O2)c(=O)[nH]c1=O`: the inhibition in assay [1] was determined as 89.9%. The concentration for half-maximal inhibition (IC50) is 8.61 µM in assay [2] and over 50 µM in assay [3].
For the compound `O=C(Cc1ccccc1)NCC#Cc1cn([C@H]2C[C@H](O)[C@@H](COP(=O)(O)O)O2)c(=O)[nH]c1=O`, the inhibition in assay [1] was found to be 86.9%. Moreover, the half-maximal inhibitory concentration (IC50) in assay [2] was 7.3 µM; in assay [3], over 50 µM.
The compound `N#C/C=C/c1cn([C@H]2C[C@H](O)[C@@H](COP(=O)(O)O)O2)c(=O)[nH]c1=O` had an inhibition in assay [1] of 81.3%. Moreover, the IC50 is 7.4 µM in assay [2] and over 50 µM in assay [3].
Take `CCCCCCCCCCC#Cc1cn([C@@H]2O[C@H](COP(=O)(O)O)[C@@H](O)[C@@H]2O)c(=O)[nH]c1=O`: the inhibition in assay [1] is 19%. Moreover, the IC50 in assay [2] and in assay [3] was over 50 µM in each case.
`CCCCCCNC(=O)NCC#Cc1cn([C@H]2C[C@H](O)[C@@H](COP(=O)(O)O)O2)c(=O)[nH]c1=O` had an inhibition in assay [1] of 90.9%. Further, the IC50 in assay [2] was 4.84 µM; in assay [3], over 50 µM.
For `CCCCCCCCCCC#Cc1cn([C@H]2C[C@H](O)[C@@H](COP(=O)(O)O)O2)c(=O)[nH]c1=O`, in assay [1], the inhibition was 82.6%. The IC50 in assay [2] was 27.8 µM; in assay [3], over 50 µM.
In the same order, the values of `O=c1[nH]c(=O)n([C@H]2C[C@H](O)[C@@H](COP(=O)(O)O)O2)cc1F` are 95.1%, 0.29 µM and 0.57 µM.
As to `CCCCCCCS(=O)(=O)NCC#Cc1cn([C@H]2C[C@H](O)[C@@H](COP(=O)(O)O)O2)c(=O)[nH]c1=O`, the inhibition in assay [1] was 84.7%. Besides, the concentration for half-maximal inhibition (IC50) in assay [2] is 6.93 µM; in assay [3], over 50 µM.
For the compound `COc1cccc(-c2cn([C@H]3C[C@H](O)[C@@H](COP(=O)(O)O)O3)c(=O)[nH]c2=O)c1`, the inhibition in assay [1] came out at 16%. Further, the half-maximal inhibitory concentration (IC50) in assay [2] and in assay [3] was over 50 µM in each case.
In the case of `CCCCNC(=O)CCCCC#Cc1cn([C@@H]2O[C@H](COP(=O)(O)O)[C@@H](O)[C@@H]2O)c(=O)[nH]c1=O`, in assay [1], the inhibition was 21%. The IC50 in assay [2] and in assay [3] was over 50 µM throughout.
In the case of `O=c1[nH]c(=O)n([C@H]2C[C@H](O)[C@@H](COP(=O)(O)O)O2)cc1-c1ccc(F)cc1`, the inhibition in assay [1] came out at 74%. In addition, the IC50 in assay [2] was 10 µM; in assay [3], over 50 µM.
In the case of `CCCCNC(=O)CCCCC#Cc1cn([C@H]2C[C@H](O)[C@@H](COP(=O)(O)O)O2)c(=O)[nH]c1=O`, in assay [1], the inhibition was 74.6%. In addition, the values for the IC50 in assay [2] and in assay [3] were 8.03 µM and over 50 µM, respectively.
`CCCC(=O)NCC#Cc1cn([C@H]2C[C@H](O)[C@@H](COP(=O)(O)O)O2)c(=O)[nH]c1=O`: the inhibition in assay [1] stood at 72%. Moreover, the 50% inhibitory concentration (IC50) in assay [2] was 26.2 µM; in assay [3], over 50 µM.
In the same order, the values of `CCCCCCCC(=O)NCC#Cc1cn([C@H]2C[C@H](O)[C@@H](COP(=O)(O)O)O2)c(=O)[nH]c1=O` are 92.8%, 0.91 µM and over 50 µM.
